According to ChEMBL document CHEMBL4334542, “Antimalarial N 1,N 3-Dialkyldioxonaphthoimidazoliums: Synthesis, Biological Activity, and Structure-activity Relationships” (ACS Med Chem Lett, 2020):
Each block holds one compound with its values, some of them ahead of it. The source made the active and inactive calls. The rule behind the calls is not given here.

Columns and labels:
Plasmodium falciparum [1] = experiment: Antimalarial activity against asexual stage of Plasmodium falciparum Dd2 infected in erythrocytes assessed as reduction in parasite growth incubated for 48 hrs under hypoxic condition by Hoechst 33342 staining based flow cytometry; format: functional, organism-based; details: Dd2, 48 h
How it was run: (§1)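 Asexual Dd2 and 3D7 parasites in erythrocytes; DNA content of infected cells measured by Hoechst 33342 staining and FACS. IC50 is the concentration giving 50% of the net fluorescence of untreated control cultures; mean ± SD of n = 3 separate determinations.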

Plasmodium falciparum [2] = experiment: Antimalarial activity against asexual stage of Plasmodium falciparum 3D7 infected in erythrocytes assessed as reduction in parasite growth incubated for 48 hrs under hypoxic condition by Hoechst 33342 staining based flow cytometry; format: functional, organism-based; details: 3D7, 48 h; how it was run: as §1
CHO-K1 = experiment: Cytotoxicity against CHOK1 cells assessed as reduction in cell viability incubated for 48 hrs by CellTiter 96 aqueous one solution assay; format: cell-based; details: Cricetulus griseus, CHO-K1, 48 h
How it was run: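 Cell growth measured by a tetrazolium dye assay. IC50 is the concentration reducing growth by 50% relative to untreated cultures; mean ± SD of n = 3 separate determinations.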

Plasmodium falciparum [3] = experiment: Antimalarial activity against asexual stage of Plasmodium falciparum NF54 assessed as reduction in parasite growth incubated for 96 hrs by SYBR Green I dye-based fluorescence assay; format: functional, organism-based; details: NF54, 96 h
How it was run: (§2)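 Asexual NF54, K1 and W2 parasites; proliferation read as SYBR Green I fluorescence. IC50 is the concentration giving 50% of the net SYBR Green I fluorescence of untreated control cultures; mean ± SEM of n = 3 independent biological replicates.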

Plasmodium falciparum [4] = experiment: Antimalarial activity against asexual stage of Plasmodium falciparum K1 assessed as reduction in parasite growth incubated for 96 hrs by SYBR Green I dye-based fluorescence assay; format: functional, organism-based; details: K1, 96 h; how it was run: as §2
Plasmodium falciparum [5] = experiment: Antimalarial activity against asexual stage of Plasmodium falciparum W2 assessed as reduction in parasite growth incubated for 96 hrs by SYBR Green I dye-based fluorescence assay; format: functional, organism-based; details: W2, 96 h
Plasmodium falciparum [6] = experiment: Antimalarial activity against Plasmodium falciparum NF54 early gametocytes transfected with luciferase gene incubated for 48 hrs by luciferase reporter gene assay; format: functional, organism-based; details: NF54, 48 h
How it was run: (§3)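 Gametocytes of NF54-Pfs16-GFP-Luc, early (>95% stage II/III) or late (>90% stage IV/V); luciferase read-out. IC50 is the concentration giving 50% reduction of luminescence; mean ± SEM of n = 3 independent biological replicates.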

Plasmodium falciparum [7] = experiment: Antimalarial activity against Plasmodium falciparum NF54 late gametocytes transfected with luciferase gene incubated for 48 hrs by luciferase reporter gene assay; format: functional, organism-based; details: NF54, 48 h; how it was run: as §3
Plasmodium falciparum [8] = experiment: Antimalarial activity against asexual stage of Plasmodium falciparum 3D7 infected in O-positive erythrocytes assessed as reduction in parasite growth incubated for 72 hrs by SYBR Green I dye-based spectrophotometric analysis; format: functional, organism-based; details: 3D7, 72 h
Plasmodium falciparum [9] = experiment: Antimalarial activity against sexual stage of Plasmodium falciparum 3D7 gametocytes assessed as reduction in parasite growth incubated for 3 days by alamar blue staining based assay; format: functional, organism-based; details: 3D7, 72 h
Plasmodium falciparum [10] = experiment: Antimalarial activity against Plasmodium falciparum NF54 incubated for 48 hrs by [3H]-hypoxanthine incorporation assay; format: functional, organism-based
Plasmodium falciparum [11] = experiment: Antimalarial activity against Plasmodium falciparum K1 incubated for 48 hrs by [3H]-hypoxanthine incorporation assay; format: functional, organism-based
Plasmodium falciparum [12] = experiment: Antimalarial activity against Plasmodium falciparum TM90C2B incubated for 48 hrs by [3H]-hypoxanthine incorporation assay; format: functional, organism-based
[13] = Redox cycling activity of the compound […] measured after 45 mins by phenol red reagent based horseradish peroxidase coupled assay
How it was run: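 Redox cycling EC50 determined by the phenol red horseradish peroxidase assay.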

Plasmodium falciparum [14] = experiment: Antimalarial activity against asexual stage of Plasmodium falciparum NF54 assessed as reduction in parasite growth at 1 uM incubated for 96 hrs by SYBR Green I dye-based fluorescence assay relative to control; format: functional; set-up: scale not given: the % may be the effect or the level left

Structure (SMILES): CCCC[n+]1c2c(n(C)c1C)C(=O)c1ccccc1C2=O
IC50 (Plasmodium falciparum [1]): 0.0141 µM
IC50 (Plasmodium falciparum [2]): 0.0043 µM
IC50 (CHO-K1): 13.1 µM

IC50 (Plasmodium falciparum [6]): 0.039 µM
IC50 (Plasmodium falciparum [7]): 0.164 µM
Structure (SMILES): CCCCCCCC[n+]1c2c(n(CC(C)C)c1C)C(=O)c1ccccc1C2=O
IC50 (Plasmodium falciparum [3]): 0.00436 µM
IC50 (Plasmodium falciparum [4]): 0.00823 µM
IC50 (Plasmodium falciparum [5]): 0.0036 µM

Structure (SMILES): CCC[n+]1c2c(n(C)c1C)C(=O)c1ccccc1C2=O
IC50 (Plasmodium falciparum [1]): 0.0143 µM
IC50 (Plasmodium falciparum [2]): 0.0048 µM
IC50 (CHO-K1): 3.9 µM

IC50 (Plasmodium falciparum [6]): 0.37 µM
IC50 (Plasmodium falciparum [7]): 0.237 µM
Structure (SMILES): CCCCCCCCCC[n+]1c2c(n(CC(C)C)c1C)C(=O)c1ccccc1C2=O
IC50 (Plasmodium falciparum [3]): 0.00496 µM
IC50 (Plasmodium falciparum [4]): 0.0133 µM
IC50 (Plasmodium falciparum [5]): 0.0061 µM

Structure (SMILES): CCOc1ccc(N(C(C)=O)C2=C(NC)C(=O)c3ccccc3C2=O)cc1
EC50 (Plasmodium falciparum [8]): 0.001 µM
EC50 (Plasmodium falciparum [9]): 0.122 µM

Structure (SMILES): CCn1c2c([n+](C3CC3)c1C)C(=O)c1ccccc1C2=O
IC50 (Plasmodium falciparum [1]): 0.035 µM
IC50 (Plasmodium falciparum [2]): 0.0661 µM
IC50 (CHO-K1): 6.6 µM

Structure (SMILES): CCCn1c2c([n+](CC)c1C)C(=O)c1ccccc1C2=O
IC50 (Plasmodium falciparum [1]): 0.0084 µM
IC50 (Plasmodium falciparum [2]): 0.0037 µM
IC50 (CHO-K1): 8.2 µM
IC50 (Plasmodium falciparum [3]): 0.00345 µM
IC50 (Plasmodium falciparum [4]): 0.0065 µM
IC50 (Plasmodium falciparum [5]): 0.00494 µM
IC50 (Plasmodium falciparum [6]): 0.39 µM
IC50 (Plasmodium falciparum [7]): 0.709 µM
IC50 (Plasmodium falciparum [10]): 0.0012 µM
IC50 (Plasmodium falciparum [11]): 0.0022 µM
IC50 (Plasmodium falciparum [12]): 0.0022 µM
Activity [13]: Active

Structure (SMILES): CC[n+]1c2c(n(C)c1C)C(=O)c1ccccc1C2=O
IC50 (Plasmodium falciparum [1]): 0.0199 µM
IC50 (Plasmodium falciparum [2]): 0.0084 µM
IC50 (CHO-K1): 3.6 µM

Structure (SMILES): CCCn1c2c([n+](C3CC3)c1C)C(=O)c1ccccc1C2=O
IC50 (Plasmodium falciparum [1]): 0.0207 µM
IC50 (Plasmodium falciparum [2]): 0.331 µM
IC50 (CHO-K1): 5.5 µM

Structure (SMILES): CC1=CC(=O)c2ccccc2C1=O [MENADIONE]
Activity (Plasmodium falciparum [14]): 20 - 40%

Structure (SMILES): Cc1n(C)c2c([n+]1C)C(=O)c1ccccc1C2=O
IC50 (Plasmodium falciparum [1]): 0.0265 µM
IC50 (Plasmodium falciparum [2]): 0.0226 µM
IC50 (CHO-K1): 5.7 µM

Structure (SMILES): CCCCn1c2c([n+](CCCC)c1C)C(=O)c1ccccc1C2=O
IC50 (Plasmodium falciparum [1]): 0.0436 µM
IC50 (Plasmodium falciparum [2]): 0.0505 µM
IC50 (CHO-K1): 30.4 µM

IC50 (Plasmodium falciparum [6]): 0.269 µM
IC50 (Plasmodium falciparum [7]): 0.842 µM
Structure (SMILES): CCC[n+]1c2c(n(CC(C)C)c1C)C(=O)c1ccccc1C2=O
IC50 (Plasmodium falciparum [3]): 0.00297 µM
IC50 (Plasmodium falciparum [4]): 0.00442 µM
IC50 (Plasmodium falciparum [5]): 0.00212 µM

Structure (SMILES): Cc1n(C2CC2)c2c([n+]1C1CC1)C(=O)c1ccccc1C2=O
IC50 (Plasmodium falciparum [1]): 0.0386 µM
IC50 (Plasmodium falciparum [2]): 0.0415 µM
IC50 (CHO-K1): 42.5 µM

IC50 (Plasmodium falciparum [6]): 0.143 µM
IC50 (Plasmodium falciparum [7]): 0.551 µM
Structure (SMILES): CCCCCC[n+]1c2c(n(CC(C)C)c1C)C(=O)c1ccccc1C2=O
IC50 (Plasmodium falciparum [3]): 0.0062 µM
IC50 (Plasmodium falciparum [4]): 0.01 µM
IC50 (Plasmodium falciparum [5]): 0.00528 µM

Structure (SMILES): CCn1c2c([n+](CC)c1C)C(=O)c1ccccc1C2=O
IC50 (Plasmodium falciparum [1]): 0.0191 µM
IC50 (Plasmodium falciparum [2]): 0.006 µM
IC50 (CHO-K1): 14.7 µM

Activity [13]: inactive
Structure (SMILES): CCCCn1c(C)nc2c1C(=O)c1ccccc1C2=O
Activity (Plasmodium falciparum [14]): <=50%

Structure (SMILES): C[C@H]1[C@H](OC(=O)CCC(=O)O)O[C@@H]2O[C@@]3(C)CC[C@H]4[C@H](C)CC[C@@H]1[C@@]24OO3 [ARTESUNATE]
IC50 (Plasmodium falciparum [1]): 0.0133 µM
IC50 (Plasmodium falciparum [2]): 0.0228 µM
IC50 (Plasmodium falciparum [3]): 0.003 µM
IC50 (Plasmodium falciparum [4]): 0.00326 µM
IC50 (Plasmodium falciparum [6]): 0.063 µM
IC50 (Plasmodium falciparum [7]): 0.259 µM
IC50 (Plasmodium falciparum [10]): 0.0032 µM
IC50 (Plasmodium falciparum [11]): 0.0014 µM
IC50 (Plasmodium falciparum [12]): 0.0027 µM

Structure (SMILES): Cc1n(C)c2c([n+]1C1CC1)C(=O)c1ccccc1C2=O
IC50 (Plasmodium falciparum [1]): 0.0304 µM
IC50 (Plasmodium falciparum [2]): 0.0257 µM
IC50 (CHO-K1): 3.1 µM

Structure (SMILES): CCOc1ccc(N(C(C)=O)C2=C(N(C)C)C(=O)c3ccccc3C2=O)cc1
EC50 (Plasmodium falciparum [8]): 0.032 µM
EC50 (Plasmodium falciparum [9]): 0.319 µM

Activity [13]: inactive
Structure (SMILES): Cc1nc2c(n1C(C)C)C(=O)c1ccccc1C2=O
Activity (Plasmodium falciparum [14]): <=50%

Structure (SMILES): CCCC[n+]1c2c(n(C(C)C)c1C)C(=O)c1ccccc1C2=O
IC50 (Plasmodium falciparum [1]): 0.0149 µM
IC50 (Plasmodium falciparum [2]): 0.0116 µM
IC50 (CHO-K1): 80.3 µM
